Rows were chosen to be rich in hits. Some 1.6% of all compounds tested hit in one or more screens of this group.
SKN-1 inh: suppressors of acrylamide-induced Pgst-4::GFP reporter in worms, primary screen, SKN-1 inhibitor project, whole organism, uHTS, GFP/RFP fluorescence ratio, strain VP596; C. elegans VP596 Pgst-4::GFP/RFP ratio, 24 h; inhibition, % at 21.8 µM; 360,000 compounds, 0.49% hits; AID 624304, 2012;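 active = interference check ratio from 0.5 to 1.5 plus GFP to RFP signal ratio inhibition reaching or exceeding a fixed threshold, cut at about 30% in these data, passing the limit was not always enough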
MT1-MMP act inh: blockers of MT1-MMP proenzyme processing, primary screen, HT1080 RFP-PRO-GFP cells, GFP/RFP fluorescence. Matrix metalloproteinase-14 (Homo sapiens), P50281. GFP/RFP ratio fluorescence, overnight; percent of plate control window, DMSO zero. GFP/RFP ratio change, % at 20 µM. 360,000 compounds, 0.061% hits. AID 651647, 2012;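 active = GFP/RFP ratio change of at least 30% with cell ATP level not reduced by more than half and red fluorescence within 50% of control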
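Test system: HT1080 cells expressing an RFP-PRO-GFP fluorescent reporter construct / Compound dosing: single-point 20 µM compound, 1% DMSO / Schedule: cells overnight before dosing, compound overnight, 37 °C, 5% CO2 / Evaluation: GFP/RFP fluorescence ratio / Control set: DMSO and RFP-L50D-GFP cell wells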
Arrestin-AP2 inh: inhibitors of beta-arrestin/AP2 binding, primary screen, biochemical, GPCR trafficking, flow cytometry; beta-arrestin 1 C-terminal peptide binding to AP2 beta2-adaptin appendage (human); FITC-arrestin peptide / GST-AP2 beads; AP2 beta2 appendage carries R879A mutation; inhibition, % at 10 µM; 340,000 compounds, 0.31% hits; AID 504490, 2011;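 active = inhibition above a set limit, near 3 SD of compounds lacking own fluorescence, cut at about 54% in these data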;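 also: plate controls were DMSO wells for no effect and 5 µM unlabelled arrestin peptide for full effect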
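System: GST-tagged AP2 beta2-adaptin appendage (R879A) on 4 µm glutathione beads / Reagent: FITC-arrestin peptide, 50 nM / Detection: HyperCyt-sampled flow cytometry, FL1 channel, ex 488/em 535 nm / Timing: 12 min plus 1 h, RT / Buffer or medium: PBS plus Tween 20 (0.05%) and BSA (0.1%)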
Rin1 Abl inh: inhibitors of Rin1-Abl protein binding, primary screen, biochemical, TR-FRET; 360,000 compounds, 0.4% hits; Tyrosine-protein kinase ABL1 (Homo sapiens) + Ras and Rab interactor 1 (Homo sapiens), …; inhibition, % at 7.35 µM; AID 588664, 2011; in the data active = inhibition above about 5%, passing the limit was not always enough
Target sequence (P00519 whole entry, looked up): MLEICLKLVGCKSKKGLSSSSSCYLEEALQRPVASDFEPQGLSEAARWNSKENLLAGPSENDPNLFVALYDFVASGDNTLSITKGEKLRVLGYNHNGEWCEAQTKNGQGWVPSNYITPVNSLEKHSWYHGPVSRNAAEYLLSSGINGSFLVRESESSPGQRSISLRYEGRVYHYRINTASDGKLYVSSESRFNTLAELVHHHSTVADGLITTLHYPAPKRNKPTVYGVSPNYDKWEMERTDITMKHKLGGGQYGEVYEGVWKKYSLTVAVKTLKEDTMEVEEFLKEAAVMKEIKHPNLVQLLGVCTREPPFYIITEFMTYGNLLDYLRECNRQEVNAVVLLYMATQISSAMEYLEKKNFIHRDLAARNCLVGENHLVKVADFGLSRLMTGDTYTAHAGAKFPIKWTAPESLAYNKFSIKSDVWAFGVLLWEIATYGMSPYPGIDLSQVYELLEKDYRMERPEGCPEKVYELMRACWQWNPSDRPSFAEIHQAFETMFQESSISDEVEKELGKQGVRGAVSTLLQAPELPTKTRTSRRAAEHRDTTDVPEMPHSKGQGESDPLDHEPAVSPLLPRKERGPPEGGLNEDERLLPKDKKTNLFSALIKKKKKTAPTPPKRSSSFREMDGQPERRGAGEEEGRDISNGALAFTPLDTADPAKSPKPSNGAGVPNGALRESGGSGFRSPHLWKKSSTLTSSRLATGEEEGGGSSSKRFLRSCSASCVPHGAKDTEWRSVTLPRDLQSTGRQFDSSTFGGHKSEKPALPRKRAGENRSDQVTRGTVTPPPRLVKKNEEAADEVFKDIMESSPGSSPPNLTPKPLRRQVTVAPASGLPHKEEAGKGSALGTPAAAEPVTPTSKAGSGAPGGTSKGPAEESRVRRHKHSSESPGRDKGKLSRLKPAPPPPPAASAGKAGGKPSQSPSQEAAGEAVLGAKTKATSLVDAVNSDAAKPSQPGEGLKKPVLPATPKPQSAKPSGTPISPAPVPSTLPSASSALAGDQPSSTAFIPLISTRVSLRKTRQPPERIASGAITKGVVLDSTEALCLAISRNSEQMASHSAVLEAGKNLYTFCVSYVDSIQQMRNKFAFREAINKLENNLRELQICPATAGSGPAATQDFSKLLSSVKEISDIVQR
Target sequence (Q13671 whole entry, looked up): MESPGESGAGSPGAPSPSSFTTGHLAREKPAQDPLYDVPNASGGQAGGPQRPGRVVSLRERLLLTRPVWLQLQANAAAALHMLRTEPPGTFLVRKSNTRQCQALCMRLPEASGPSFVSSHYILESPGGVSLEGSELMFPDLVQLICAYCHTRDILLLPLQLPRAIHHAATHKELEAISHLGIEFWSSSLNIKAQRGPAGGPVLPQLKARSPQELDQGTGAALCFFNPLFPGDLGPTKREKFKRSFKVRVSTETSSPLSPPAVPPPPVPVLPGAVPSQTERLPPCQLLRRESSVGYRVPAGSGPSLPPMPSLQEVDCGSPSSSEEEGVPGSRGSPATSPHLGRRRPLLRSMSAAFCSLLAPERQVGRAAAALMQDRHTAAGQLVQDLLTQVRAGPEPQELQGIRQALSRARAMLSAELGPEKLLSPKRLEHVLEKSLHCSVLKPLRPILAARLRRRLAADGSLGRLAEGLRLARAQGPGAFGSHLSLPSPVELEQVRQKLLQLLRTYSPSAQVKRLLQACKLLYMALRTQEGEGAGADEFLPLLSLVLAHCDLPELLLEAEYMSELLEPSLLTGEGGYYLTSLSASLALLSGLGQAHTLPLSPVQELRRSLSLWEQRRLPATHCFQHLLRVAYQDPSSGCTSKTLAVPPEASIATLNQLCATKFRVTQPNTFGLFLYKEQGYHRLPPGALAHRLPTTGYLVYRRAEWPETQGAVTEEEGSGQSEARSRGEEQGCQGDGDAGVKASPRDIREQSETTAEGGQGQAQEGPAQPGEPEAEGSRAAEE
TbMetRS inhib: T. brucei MetRS inhibitors, primary screen, biochemical, luminescence; purified T. brucei MetRS, ATP depletion, Kinase-Glo luminescence; inhibition, % at 11.9 µM; 360,000 compounds, 0.4% hits; AID 624268, 2012;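 active = inhibition above a per-plate cutoff of the control wells' mean inhibition plus 3 SD, cut at about 5.5% in these data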;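 also: 0% = DMSO wells median and 100% = median of wells with control inhibitor compound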
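Test system: purified T. brucei MetRS enzyme. Also added: ATP, methionine and E. coli bulk tRNA substrates. Compound: 11.9 µM single point. Schedule: 15 min enzyme-compound preincubation, 2 h reaction, 10 min detection, 25 °C. Signal: luciferase luminescence of residual ATP, Kinase-Glo. Evaluation: percent inhibition versus plate control medians. Controls: DMSO wells, low control.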
* hit, by the source's call; · = not tested or not shown.

SMILES | SKN-1 inh | MT1-MMP act inh | Arrestin-AP2 inh | Rin1 Abl inh | TbMetRS inhib
Cc1csc(-c2nc3ccccc3n2C(C(=O)NC(C)(C)C)c2ccccc2)c1 (stereo not given) | 12.3 | -3.4 | · | · | -0.3
C=CCNc1nc(Cl)ncc1F | 10.8 | -4.0 | -6.0 | -0.1 | -0.3
CC(C)=C1SC(N2CCCCC2)=NC1=O | -9.4 | -0.3 | 12.8 | 3.7 | -1.0
Cc1ccc(OCCCN(C)C)c(Br)c1 | 3.2 | 4.2 | 20.5 | -0.3 | -0.5
N/C(=N\OC(=O)c1ccc(Cl)cc1Cl)c1ccncc1 | 40.4* | 1.2 | 9.0 | -2.0 | -0.6
Clc1ccc(OCCSc2ncccn2)c(Br)c1 | 53.2* | 2.4 | -11.1 | 0.5 | 1.8
C=CCN1C=C/C(=C\C=C(C#N)C#N)c2ccccc21 | 35.2* | 14.2 | 3.5 | -8.7 | 5.6
CCCS(=O)(=O)NC(=O)C1(C)CCN(C(=O)c2cc(C(C)(C)C)nn2C)C1 (stereo not given) | -7.9 | 0.7 | · | -3.0 | 0.0
O=C1c2ccccc2C(=O)N1CCc1nc(-c2ccc(Cl)cc2)no1 | 47.8* | 1.1 | -0.4 | -1.1 | -0.3
O=C1C=C(OCCCl)CC(c2cccc(Cl)c2)O1 (stereo not given) | 4.9 | 9.3 | · | · | 0.2
CSCCC(C(=O)NCc1ccccc1)n1c(Cc2cc(F)cc(F)c2)nc2ccccc21 (stereo not given) | 2.2 | -3.3 | · | · | 0.7
CCOC1CCCc2oc(-c3ccsc3)c(-c3cnc(OC)nc3)c21 (stereo not given) | -0.2 | 2.6 | · | · | -1.0
O=C(CN1CCN(S(=O)(=O)N2CCCCC2)CC1)Nc1ccc(Cl)c(Cl)c1 | -9.9 | 1.1 | 16.2 | 4.2 | -0.6
O=C(CSc1nc2ccccc2o1)Nc1cc(C(F)(F)F)ccc1N1CCOCC1 | -14.1 | -15.3 | 5.4 | 3.0 | -0.2
COc1cc2c(cc1NC(=O)c1cccnc1)CCCC2 | 37.8* | -6.6 | -0.3 | -0.8 | -0.6
COc1ccc(C(C(=O)Nc2c(C)cccc2C)N2CCN(C)CC2)cc1 (stereo not given) | 4.6 | -4.6 | · | · | -0.4
Nc1c(Cl)ncnc1N/N=C/c1ccc2ccccc2n1 | -1.0 | -4.1 | · | 6.4* | 0.7
CCc1ccc(Nc2oc(C)cc(=O)c2C(C)=O)cc1 | 69.2* | -6.2 | -1.9 | 1.4 | -0.1
O=C(NNC(=O)c1ccccc1-n1cccc1)c1ccc(Cl)cc1 | 37.0* | 6.0 | 0.3 | -4.0 | -1.0
CC(=O)Nc1nn(C)c2nc3cc(C)ccc3cc12 | -15.2 | 4.4 | 3.1 | -3.7 | -0.3
Fc1ccc(-n2nnc(-c3cccnc3)n2)cc1 | 56.2* | -5.9 | 26.9 | 5.3 | -0.1
O=C(Nc1cccc(Cl)c1)c1ccc2sc([C@H]3C[C@H](O)[C@@H](CO)O3)nc2c1 | -9.8 | -1.5 | · | 2.6 | -0.3
COC(=O)[C@@]12C[C@@H](CC(=O)N3CCN(C(=O)c4ccco4)CC3)C(=O)N(Cc3ccccc3)C1=CCC(C)(C)C2 | 7.0 | 0.2 | · | · | 0.3
CC(=O)OC1CC(n2ccc(NC(=O)c3ccccc3)nc2=O)OC1CO (stereo not given) | 0.3 | 4.2 | 8.4 | 3.9 | -0.6
CCOC(=O)CCc1n[nH]c(=O)[nH]c1=O | -11.0 | 3.8 | 3.5 | 0.3 | -1.2
SMILES | SKN-1 inh | MT1-MMP act inh | Arrestin-AP2 inh | Rin1 Abl inh | TbMetRS inhib
COc1ccc(N2CCC(CNC(=O)Nc3cccc(OC)c3)C2)cc1 (stereo not given) | -12.2 | -2.5 | 25.2 | -2.7 | -0.1
FC(F)(F)c1cc(Cl)c2nc(-c3ccco3)c(Cc3ccccc3C(F)(F)F)n2c1 | 7.6 | -3.0 | · | · | 0.1
O=C(NNC(=O)c1cc(Br)ccc1O)c1csc(N2CCOCC2)n1 | 8.4 | 0.7 | 5.9 | 10.5* | -0.1
O=C(NCC(F)(F)F)c1csc([C@@H]2O[C@H](CO)[C@H](O)[C@H](O)[C@H]2O)n1 | -1.2 | -0.6 | · | -0.9 | -0.3
Clc1cccc(/C=N/N2CCN(Cc3ccccc3)CC2)c1 | 44.1* | 10.0 | 8.1 | 2.5 | -2.5
Cc1cccc(C#Cc2ccccc2)n1 | 46.2* | -0.4 | -3.2 | -0.1 | -0.4
CCc1ccc2[nH]c(=O)c(C3C(C#N)=C(N)Oc4c3ccc3cccnc43)cc2c1 (stereo not given) | -0.5 | -8.1 | 3.5 | 10.0* | -0.8
O=C(CSc1nnc(-c2cccs2)o1)OCc1ccccc1 | -5.9 | -3.0 | 17.5 | -4.3 | -1.3
CN(C(=O)CSc1nnc(CN2CCCC2)n1Cc1ccccc1)c1ccccc1 | 6.1 | -0.5 | -11.4 | 0.1 | 0.3
O=C(CN1CCN(S(=O)(=O)N2CCCCC2)CC1)Nc1cc(Cl)cc(Cl)c1 | 36.9* | 3.1 | -10.9 | 1.6 | 0.4
Brc1ccccc1-n1nnc(-c2cccnc2)n1 | 31.9 | 2.4 | 2.0 | -1.0 | -0.3
CCCOc1ccc(OCCSc2ncccn2)cc1 | 37.6* | 4.5 | 0.5 | 0.1 | -0.3
Cc1ccc(CSc2nnc(-c3ccccn3)n2Cc2cccs2)cc1 | 16.0 | -7.1 | · | -1.9 | 0.6
CCCOC(=O)c1cc(=O)[nH]c2ccccc12 | 36.8* | 6.7 | 1.5 | -5.2 | -0.5
CCCCC1OC23CCCCC2C(C#N)(C#N)C1(C#N)C(=N)O3 (stereo not given) | 28.2 | -2.1 | -4.9 | -2.1 | 0.0
COc1cc(CNCCSc2nnnn2C)cc(Br)c1OCc1ccc(F)cc1 | 33.9 | 3.2 | 2.0 | -0.4 | -0.2
COc1cc(/C=C2\CCc3c2nc2ccccc2c3C(=O)O)cc(OC)c1OC | 5.2 | 4.1 | 13.3 | 2.4 | 0.0
O=C(NCc1ccc(Cl)cc1)C1CCN(c2nnc(N3CCCC3=O)s2)CC1 | 37.3* | 1.8 | -1.8 | -0.1 | 0.1
O=C(c1cccs1)c1ccc(-c2cccs2)s1 | 61.8* | -1.3 | 7.5 | -6.7 | 0.3
Fc1ccc(COc2ccc(-c3nnco3)cc2)c(Cl)c1 | 86.7* | 2.4 | 33.3 | -2.8 | -0.1
N#CC1=C(N)Oc2cc(N)ccc2C1c1ccsc1 (stereo not given) | -2.6 | -1.3 | · | 0.2 | 0.2
O=C(O)C1CCC(=O)N1Cc1ccc(F)cc1 (stereo not given) | 13.7 | · | 2.9 | -2.9 | -0.9
COC(=O)CSc1nnc(SCc2ccc(OC)cc2)s1 | 39.3* | 2.4 | -4.9 | -0.7 | 0.1
C/C(CC(=O)Nc1ccc(OCc2ccccc2)cc1)=N\NC(=O)C(=O)Nc1ccc(C)c(Cl)c1 | 38.2* | 3.3 | -5.1 | -0.7 | -1.5

Assay outcomes: PubChem BioAssay, several laboratories
